Screening results (PubChem)
Shown are actives, neighbours in structure and some others; about 3.8% of the full set was active somewhere.
GPR7 antag: antagonists of human GPR7 (neuropeptides B/W receptor 1) | GPR7-expressing cells, fluorescence antagonist assay | inhibition, % at 4.4 µM | actives 1.1% (n = 290,000) | AID 1861; in the data active means inhibition above about 16%, passing the limit was not always enough;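 further: cells stimulated with the agonist NPW; 0% = agonist with vehicle and 100% = vehicle without agonist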
Target sequence (P48145 whole entry, looked up): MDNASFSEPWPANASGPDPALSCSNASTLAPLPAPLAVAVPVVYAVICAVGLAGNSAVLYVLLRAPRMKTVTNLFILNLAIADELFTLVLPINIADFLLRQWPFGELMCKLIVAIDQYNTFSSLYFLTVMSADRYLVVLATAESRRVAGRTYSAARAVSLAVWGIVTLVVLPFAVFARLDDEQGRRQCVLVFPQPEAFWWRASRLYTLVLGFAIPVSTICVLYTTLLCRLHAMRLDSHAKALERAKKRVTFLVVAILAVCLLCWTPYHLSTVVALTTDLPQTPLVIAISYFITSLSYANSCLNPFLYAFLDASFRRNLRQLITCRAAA
OX1R antag-1: blocks the human orexin 1 receptor. O43613. CHO/OX1R cells, Fluo-8 calcium fluorescence, orexin A. inhibition, % at 5 µM. actives 0.43% (n = 330,000);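 active means inhibition above its plate's threshold, mean inhibition of all tested compounds on the plate plus 3 SD, cut at about 37% in these data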;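 further: 0% = orexin A challenge wells and 100% = SB-334867-A antagonist wells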
MPTP block: blocks calcium-induced mitochondrial swelling; isolated mouse mitochondria, Ca2+ swelling absorbance, 30 min; inhibition, % at 10 µM; actives 1.4% (n = 360,000);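 active means inhibition of 50% or more, scaled per plate between neutral and stimulator controls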;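 further: 0% = DMSO wells given calcium and 100% = 1 mM EGTA wells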
OX1R antag-2: antagonists of human orexin 1 receptor (OX1R); AID 485270; OX1R-expressing cells, FRET antagonist read-out; inhibition, % at 6.6 µM; actives 1.8% (n = 330,000); O43613; in the data active means inhibition mostly above about 38%, no sharp cut-off; inactive means mostly below about 40%;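 further: 0% = agonist challenge alone and 100% = reference antagonist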
CHO parental Ca: counter-screen for OX1R antagonists: effect in parental CHO cells. parental CHO-K1, ATP-induced calcium, Fluo-8 fluorescence. inhibition, % at 5.6 µM. actives 0.63% (n = 330,000). AID 463079;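 active means inhibition above that plate's mean sample inhibition plus 3 SD, cut at about 26% in these data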;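 further: 0% = ATP-challenged DMSO wells and 100% = DMSO wells without ATP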
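Test system: parental CHO cells; detection: calcium-sensitive Fluo-8 fluorescence; evaluation: percent inhibition of calcium signal; also added: ATP as calcium-mobilizing challenge; repeats: one well per compound; control set: ATP-challenged DMSO wells low, unchallenged DMSO wells high; compound: single nominal dose of 5.6 µM per compound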
Rh123 counter: Rhodamine 123 counter-screen of mitochondrial pore hits; inhibition, % at 10 µM; isolated mitochondria, membrane potential, Rhodamine 123 fluorescence; shares compounds with MPTP block; actives 78% (n = 5,000); in the data active means inhibition above about 22%;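 further: 0% = DMSO vehicle and 100% = positive control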
MPTP abs DR: MPTP inhibition, dose response swelling confirmation. shares compounds with MPTP block. isolated mitochondria swelling, absorbance. IC50, µM. actives 58% (n = 780). AID 651561; in the data active means IC50 below about 20 µM
MPTP cs DR: counter-screen for mitochondrial permeability transition pore inhibitors, dose response. actives 49% (n = 780). AID 651564. IC50, µM. shares compounds with MPTP block. isolated mitochondria counterscreen, fluorescence read-out; in the data active means IC50 below about 80 µM
Active calls of the source: *.

CN1CCN(c2ccccc2NC(=O)C(Cc2ccccc2)n2cccc2)CC1 (configuration not stated) was read as GPR7 antag -2, OX1R antag-1 -22, MPTP block 81*, OX1R antag-2 -5, CHO parental Ca 3, Rh123 counter -12, MPTP abs DR inactive and MPTP cs DR >80.
O=C(CSc1nnc(CNC(=O)c2ccco2)o1)Nc1nc2ccccc2s1 was read as GPR7 antag -9, OX1R antag-1 -8, MPTP block 0, OX1R antag-2 12 and CHO parental Ca -4.
`CCOc1ccc(S(=O)(=O)Nc2nc3ccccc3nc2Cl)cc1` gave GPR7 antag 0, OX1R antag-1 -6, MPTP block 1, OX1R antag-2 22 and CHO parental Ca -12.
O=c1oc2ccccc2c(NCc2ccccc2F)c1[N+](=O)[O-] was read as GPR7 antag -9, OX1R antag-1 -8, MPTP block -6, OX1R antag-2 56 and CHO parental Ca -7.
Cc1onc(-c2ccc(Cl)cc2)c1-c1ccnc(SCC(=O)Nc2cc(Cl)cc(Cl)c2)n1 was read as GPR7 antag -11, OX1R antag-1 -28, MPTP block 50*, OX1R antag-2 14, CHO parental Ca -2 and Rh123 counter 51*.
`O=C(Cc1ccc(Cl)cc1)Nc1ccc(-c2cc3ccccc3oc2=O)c(Cl)c1` gave GPR7 antag 5, OX1R antag-1 -18, MPTP block 64*, OX1R antag-2 18, CHO parental Ca -18 and Rh123 counter 71*.
`O=c1c2ccccc2ncn1-c1cccc([N+](=O)[O-])c1` gave OX1R antag-1 -6, MPTP block 1, OX1R antag-2 22 and CHO parental Ca 9.
For COC(=O)/C=C1\SC(=NC(=O)c2cccc(Cl)c2)NC1=O the results were GPR7 antag -10, OX1R antag-1 -5, MPTP block 60*, OX1R antag-2 24, CHO parental Ca -3 and Rh123 counter 37*.
Screening CC(OC(=O)CCN1C(=O)c2cccc([N+](=O)[O-])c2C1=O)C(=O)Nc1cc(Cl)cc(Cl)c1 (configuration not stated) returned GPR7 antag -2, OX1R antag-1 -16, MPTP block 2, OX1R antag-2 17 and CHO parental Ca -30.
COC(=O)C1=C(C)N(Cc2ccccc2)C(=NCC(C)C)N[C@H]1c1cccc(C(F)(F)F)c1 was read as OX1R antag-1 16, MPTP block 86*, OX1R antag-2 6, CHO parental Ca 9 and Rh123 counter -2.
Screening O=C(CSC1=NCCS1)Nc1ccnc2ccccc12 returned GPR7 antag 8, OX1R antag-1 31, MPTP block 68*, OX1R antag-2 14, CHO parental Ca 3 and Rh123 counter 74*.
For O=C(NCCc1ccc(Cl)cc1)Nc1cccc(Cl)c1 the results were GPR7 antag -9, OX1R antag-1 -11, MPTP block 95*, OX1R antag-2 37, CHO parental Ca 3 and Rh123 counter 94*.
For C=CCc1cccc(CNc2nc3ccccc3n2CCC)c1O the results were GPR7 antag -10, OX1R antag-1 -12, MPTP block 52*, OX1R antag-2 22, CHO parental Ca 12 and Rh123 counter 53*.
For COc1ccc(S(=O)(=O)N2CCCCC2)cc1NC(=O)CCCNC(=O)c1ccc(Cl)cc1 the results were OX1R antag-1 -39, MPTP block -2, OX1R antag-2 1 and CHO parental Ca -25.
For Fc1ccccc1CNCCC(Cc1ccccc1)c1ccc2c(c1)OCO2 (configuration not stated) the results were GPR7 antag 11, OX1R antag-1 0, MPTP block 85*, OX1R antag-2 9, CHO parental Ca -6, Rh123 counter -1, MPTP abs DR 5.4* and MPTP cs DR 16*.
`C#CCOCCOCCOCCNc1nc(N2CCOCC2)nc(N2CCN(C(=O)CCCCCCCCCCNC(=O)[C@@H]([C@H](C)CC)n3cc(CCCCCN)nn3)CC2)n1` gave OX1R antag-1 -32, MPTP block -2, OX1R antag-2 38 and CHO parental Ca -21.
`CCCCCCCCCCCCCCCC(O)C(N)CO` (configuration not stated) gave GPR7 antag 3, OX1R antag-1 3, MPTP block 80*, OX1R antag-2 6, CHO parental Ca 5 and Rh123 counter -7.
`O=C(Nc1ccc(F)cc1)Nc1cccc(Br)c1` gave OX1R antag-1 61*, MPTP block 89*, OX1R antag-2 58*, CHO parental Ca 76* and Rh123 counter 91*.
Screening COc1cccc(/C=C(/C(=O)OCC(N)=O)c2ccccc2)c1 returned GPR7 antag -13, OX1R antag-1 -8, MPTP block -3, OX1R antag-2 -1 and CHO parental Ca -14.
Screening Cc1cc([N+](=O)[O-])ccc1NC(=O)CSc1nnc(C)n1C returned GPR7 antag 6, OX1R antag-1 13, MPTP block 0, OX1R antag-2 23 and CHO parental Ca 8.
`CCc1nc2ccccc2n(CC)c1=O` gave GPR7 antag -11, OX1R antag-1 -14, MPTP block -10, OX1R antag-2 21 and CHO parental Ca 2.
CC1CCCN(S(=O)(=O)c2ccc(C(=O)Nc3ccccc3-c3nc4ccccc4[nH]3)cc2)C1 (configuration not stated) was read as GPR7 antag -6, OX1R antag-1 1, MPTP block 90*, OX1R antag-2 5, CHO parental Ca -4, Rh123 counter 3, MPTP abs DR 7.2* and MPTP cs DR 4.2*.
`Cc1cccc(NC(=S)NC(NC(=O)OCc2ccccc2)C(Cl)(Cl)Cl)c1` (configuration not stated) gave GPR7 antag -2, OX1R antag-1 -1, MPTP block 74*, OX1R antag-2 24, CHO parental Ca 5 and Rh123 counter 80*.
Screening O=C1OC[C@H]2CCCN2C(=O)[C@@H](CC(=O)N(CCO)Cc2ccccc2)C/C=C\C[C@H]1Cc1ccc(F)cc1 returned OX1R antag-1 -3, MPTP block 2, OX1R antag-2 8 and CHO parental Ca -18.
COc1c2ccoc2nc2c(OC)c(OCC(OC(C)=O)C(C)(C)O)ccc12 (configuration not stated) was read as GPR7 antag -3, OX1R antag-1 -9, MPTP block -1, OX1R antag-2 15 and CHO parental Ca 0.
Screening CC1(CCc2ccc3c(c2)OCO3)NC(=O)c2ccccc2N1 (configuration not stated) returned GPR7 antag -12, OX1R antag-1 -4, MPTP block 0, OX1R antag-2 17 and CHO parental Ca 2.
`O=C1CCCN2N=C(SCC(=O)Nc3cccc(C(F)(F)F)c3)SC2=N1` gave GPR7 antag 4, OX1R antag-1 -14, MPTP block 74*, OX1R antag-2 29, CHO parental Ca 37* and Rh123 counter 74*.
COc1cc(OC)cc(-c2c(Sc3ccccc3)c3cc(-c4ccc5c(c4)OCCO5)ccc3n2C)c1 was read as MPTP block 2.
For CCCCNc1cnn(-c2ccccc2)c(=O)c1Cl the results were GPR7 antag 8, OX1R antag-1 -24, MPTP block -3, OX1R antag-2 19 and CHO parental Ca 0.
For CCc1nc2c(cnn2-c2ccc(F)cc2)c(=O)n1-c1ccc(N2CCC(C)CC2)cc1 the results were GPR7 antag 0, OX1R antag-1 -36, MPTP block 76*, OX1R antag-2 7, CHO parental Ca -3, Rh123 counter 2, MPTP abs DR 7.3* and MPTP cs DR 21*.
